# High-throughput results as filed in PubChem.
# M1 antag = M1 muscarinic receptor (rat) antagonism; CHO-M1 cells, Fluo-4 calcium, ACh EC80 antagonist mode; hits give low values; B-score at 10 µM; actives 3.4% (n = 64,000); AID 628;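 active means calcium fluorescence response, raw or row-and-column corrected B-score, differing from the plate sample mean either way at a set confidence level, mostly lower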
# HePTP inh = human HePTP phosphatase inhibition; actives 0.64% (n = 110,000); P35236; recombinant HePTP phosphatase activity, OD absorbance; inhibition, % at 20 µM; in the data active means inhibition above about 50%;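 further: plate controls were vehicle for no effect and reference inhibitor for full effect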
# M1 agonist = activates the M1 muscarinic receptor; CHO-M1 cells, Fluo-4 calcium fluorescence, agonist mode; hits give high values; B-score at 10 µM; actives 3% (n = 64,000); AID 626;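 active means fluorescence rise, raw or as B-score row- and column-corrected plate score, outside the 99.7% band of its plate's samples, either direction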
# D1 allo mod = allosteric modulators of human D1 dopamine receptor | P21728 | HEK293 D1, CRE-luciferase, dopamine EC30 potentiation; actives deviate in either direction | B-score at 10 µM | actives 5.9% (n = 58,000);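 active means luminescence count or its row- and column-corrected plate score outside the 99.7% band of the plate's sample wells, on either side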
# SF1 activator = activates the human nuclear receptor SF-1; Q13285; CHO-K1 Gal4-SF-1 LBD luciferase reporter; % increase over DMSO SF-1-specific signal; activation, % at 10 µM; actives 1.9% (n = 65,000);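 active means activation above the mean activation of all tested compounds plus 3 SD, cut at about 50% in these data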
# Target sequence (Q13285 whole entry, looked up, the tested form may be a part): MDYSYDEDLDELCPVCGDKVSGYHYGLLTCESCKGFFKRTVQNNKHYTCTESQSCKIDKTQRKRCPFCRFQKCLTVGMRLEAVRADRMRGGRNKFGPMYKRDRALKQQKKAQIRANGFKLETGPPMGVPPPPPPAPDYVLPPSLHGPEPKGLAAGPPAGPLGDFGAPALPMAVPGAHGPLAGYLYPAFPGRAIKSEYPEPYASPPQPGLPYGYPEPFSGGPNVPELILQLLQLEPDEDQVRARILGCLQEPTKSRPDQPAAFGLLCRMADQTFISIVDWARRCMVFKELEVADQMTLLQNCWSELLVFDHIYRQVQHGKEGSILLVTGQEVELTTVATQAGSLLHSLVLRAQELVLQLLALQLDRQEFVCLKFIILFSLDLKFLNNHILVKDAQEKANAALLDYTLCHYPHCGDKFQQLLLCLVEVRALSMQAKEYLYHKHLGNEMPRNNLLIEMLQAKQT
#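 Assay system – CHO-K1 cells with Gal4–hSF-1 LBD chimera plus Gal4-driven luciferase · Quantity – 4,000 cells per well · Times – compound added 1 h post-seeding, 20 h exposure at 37 °C, 5% CO2 · Measured by – luciferase light emission · Benchmarks – DMSO and mock-transfected background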
# RORa activator = RORA (human) activation | P35398 | activation, % at 10 µM | actives 1.5% (n = 65,000) | CHO-K1 Gal4-RORA LBD luciferase reporter, luminescence; percent increase over mock-subtracted basal signal;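 active means activation above the mean of all tested compounds plus 3 SD, cut at about 49% in these data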;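 further: 0% = DMSO-treated RORA cells and 100% = added signal equal to DMSO minus mock-transfected cells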
# Active calls of the source: *; · = not tested or not shown. Compounds with a hit are over-represented: about 8.2% of the library has one in this group of screens.
SMILES,M1 antag,HePTP inh,M1 agonist,D1 allo mod,SF1 activator,RORa activator
Cc1ccc(OCC(O)CNC(C)C)cc1C (stereo not given),·,-3,·,·,·,·
CCOc1cc(CNc2ccc3[nH]c(=O)[nH]c3c2)ccc1OCC(=O)NC(C)(C)C,-0.97,1,7.4*,-1.7,26,-9
Nc1nnnn1/N=C/c1ccc(C=O)cc1,·,-5,·,·,·,·
COCc1cc(=O)n2[nH]c(-c3cccc(Br)c3)cc2n1,0.37,1,-0.25,-0.16,48,53*
COc1ccc(OCC(O)CN2C(=O)c3ccccc3S2(=O)=O)cc1 (stereo not given),0.39,6,-0.009,-0.041,21,16
Cc1ccc(C)c2[nH]c(=O)c(CN(CCN3CCCC3)C(=O)Nc3cccc(Cl)c3)cc12,-0.75,3,-0.36,-0.64,-4,19
C=C(Br)Cn1c(CC(C)C)nc2ccccc21,1.3,10,-0.34,-3.3*,-8,1
CCn1c(SCC(=O)N2CCc3ccccc32)nnc1-c1ccncc1,0.04,1,-0.31,0.6,-19,-2
c1ccc(OCCOc2ncnc3sccc23)cc1,-0.051,-3,0.0077,0.59,53*,39
O=C(CCc1nc2ccccc2[nH]1)NCc1ccc2c(c1)OCO2,-0.61,6,-1.1,-0.0043,29,-8
COc1ccc(CNc2ccc3c(c2)nc(C)n3C)cc1,-0.32,10,0.2,-0.43,79*,38
Clc1ccc2nc(N3CCN(c4ccccc4)CC3)sc2c1,·,2,·,·,72*,28
Cc1ccc2nc3c(cc2c1)c(NC(=O)c1cccnc1)nn3C,-0.29,6,0.45,-4.4*,-4,-11
Cc1cc(/C=c2/sc3nc4ccccc4n3c2=O)c(C)n1-c1ccccn1,-0.31,12,-0.087,-6.8*,-85,-87
COC(=O)Cc1ccc(NC(=O)c2ccc(Br)o2)cc1,-0.37,-3,-0.025,-0.89,48,35
Cc1ccc(O)c(N=CC2=C(O)c3ccccc3C2=O)c1,-0.34,1,-0.93,0.55,21,19
c1ccc(-c2nnc(-c3ccccn3)nn2)nc1,0.31,1,0.3,-5.5*,48,40
Brc1ccc(-c2nn3c(-c4ccncc4)nnc3s2)o1,-3.1*,12,0.92,3.2,1,-6
CCOc1ccc(-n2nc3ccc(NC(=O)/C=C/c4ccco4)cc3n2)cc1,·,-6,·,·,·,·
Cc1nc(NC(=O)c2csc3ccccc23)sc1C,0.25,5,0.044,-3.4*,26,-5
O=C(Nc1ccc2c(c1)OCO2)c1c(F)cccc1F,0.54,-6,-0.0033,-0.28,58*,25
CCCOc1cccc(C(=O)Nc2nc(-c3ccc(F)cc3F)cs2)c1,·,95*,·,·,·,·
CCn1c(Cn2nnc(-c3ccccc3)n2)nnc1SCC(=O)Nc1ccc(C(C)=O)cc1,·,5,·,0.41,-2,60*
COc1ccc(CCN(C)C(=O)N2CCOCC2)cc1OC,-0.39,8,0.29,0.0082,1,2
COc1ccc(N2CCN(C(=O)CSc3nnc(CNc4ccccc4)o3)CC2)cc1,-0.31,-4,-2.5*,0.5,19,-4
SMILES,M1 antag,HePTP inh,M1 agonist,D1 allo mod,SF1 activator,RORa activator
O=C1CC2c3ccccc3C1C1C(=O)N(c3ccccc3)C(=O)C21 (stereo not given),·,103*,·,·,·,·
O=c1c2ccccc2nc2c3ccccc3c(N3CCOCC3)nn12,-1.2,-5,2.8*,-0.17,8,-6
COCCCNS(=O)(=O)c1ccc([N+](=O)[O-])cc1,·,-16,·,·,·,·
Cc1cc(C(=O)Nc2sc3c(c2C#N)CCC(C(C)(C)C)C3)no1 (stereo not given),0.41,-7,-2,0.22,58*,-7
COc1ccc(S(=O)(=O)N2Cc3ccccc3CC2C(=O)Nc2nccs2)cc1OC (stereo not given),-0.14,-6,1.2,-0.83,71*,18
Cn1cnnc1SCC(=O)c1ccc(-c2ccccc2)cc1,·,-14,·,·,·,·
CC(c1nc2ccccc2n1C)C(O)c1ccccc1 (stereo not given),·,-10,·,·,·,·
